# Most compounds without a hit are left out; they make up all but 2.4% or so of the library.
# Efa HMGR inh: inhibitors of E. faecalis class II HMGR, primary screen, biochemical, Enterococcus faecalis; 190,000 tested, 0.41% active; inhibition, % at 10 µM; purified E. faecalis HMGR, NADPH absorbance 340 nm kinetic;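 active = inhibition above a set limit, the median over all tested compounds plus 3 SD, cut at about 9.5% in these data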;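 note: enzyme runs in reverse so mevalonate oxidation gives rising NADPH absorbance; 0% = complete reaction with DMSO and 100% = background rate lacking mevalonate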
# Arbovirus anti: antivirals against arbovirus infection, primary screen, cell-based, full library, 10K replicate subset; arbovirus infection cell-based antiviral screen; inhibition, % at 10 µM; 200,000 tested, 0.37% active; in the data active = inhibition above about 30%
# Yeast life ext: compounds extending yeast replicative lifespan, primary screen, S. cerevisiae, OD615; inhibition of the nicotinamide effect, % at 10 µM; S. cerevisiae growth with nicotinamide; deaD strain in restrictive glucose medium; AID 775, 2007; 130,000 tested, 0.68% active;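 active = inhibition above a set limit, placed 3 SD over the median of all compounds, cut at about 26% in these data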;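 note: 0% = nicotinamide-treated wells and 100% = cells grown without nicotinamide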
#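 System: Modified budding yeast, DeaD strain | Buffer or medium: Restrictive glucose medium | Also added: 1.5 mM nicotinamide | Doses: 10 µM single point, 0.25% DMSO | Schedule: 48 h compound exposure at 30 °C, humidified | Detection: Absorbance at 615 nm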
# BB579 growth dn: growth inhibitors of yeast BB579 in restrictive medium, primary screen, yeast lifespan-shortening project, S. cerevisiae. OD615, 48 h. inhibition, % at 10 µM. 140,000 tested, 0.51% active;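 active = inhibition above a set limit, 3 SD over the mean compound inhibition, cut at about 44% in these data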
#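 controls = amphotericin B 10 µg/mL, positive | assay system = DeaD yeast strain BB579 | schedule = 48 h compound exposure at 30 °C after 4 h preincubation | detection = OD615 turbidity measurement | medium = restrictive CSMM-D medium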
# Measles CPE: compounds protecting cells from measles virus cytopathic effect, primary screen, measles RdRp inhibitor project, single point, MLSMR library, absorbance; Measles virus-infected cells, CPE protection; protection (pct of control), % at 4 µM; 140,000 tested, 1.5% active; in the data active = protection mostly above about 24%, no sharp cut-off; inactive = mostly below about 26%
# Rad51 HR inh: human RAD51 strand exchange inhibitors, primary screen, biochemical, fluorescence; inhibition, % at 10 µM; hRad51 DNA strand exchange, fluorescence dequenching; AID 1385, 2008; 200,000 tested, 0.085% active; DNA repair protein RAD51 homolog 1 (Homo sapiens), Q06609;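 active = inhibition above 40% at the single screening dose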;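 note: 0% = DMSO control wells and 100% = blanks with heterologous ssDNA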
# Target sequence (Q06609 whole entry, looked up): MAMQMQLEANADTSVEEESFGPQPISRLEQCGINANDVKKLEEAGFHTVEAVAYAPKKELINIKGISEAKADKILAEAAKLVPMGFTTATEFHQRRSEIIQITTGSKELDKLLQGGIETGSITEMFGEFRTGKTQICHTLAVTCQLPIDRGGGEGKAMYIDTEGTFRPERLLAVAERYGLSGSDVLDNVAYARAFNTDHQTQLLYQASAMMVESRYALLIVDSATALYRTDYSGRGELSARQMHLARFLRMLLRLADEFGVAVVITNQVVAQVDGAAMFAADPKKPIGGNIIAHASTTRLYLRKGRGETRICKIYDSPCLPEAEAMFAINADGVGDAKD
#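 material = hRad51 filaments on single-stranded DNA | timing = filaments 15 min 37 °C, then compound 30 min | signal = FRET fluorescence dequenching, excitation 485 nm, emission 520 nm | benchmarks = control wells and blank wells on each plate | evaluation = percent inhibition relative to plate controls and blanks | compound = 10 µM final, single point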
# * marks the source's active call; other numbers are inactive results; i = inactive; · = no result given.
SMILES,Efa HMGR inh,Arbovirus anti,Yeast life ext,BB579 growth dn,Measles CPE,Rad51 HR inh
CCCCNC(=O)OC(C)CNC(=O)Oc1cccc(C)c1 (configuration not stated),-4,16,-29,-7,43*,-10
Cc1nn(-c2cccc(Cl)c2)c2nc(C(F)(F)F)[nH]c(=O)c12,-13,30,-6,-17,24,4
Cc1ccc(NC(=S)NC(=O)c2ccccc2)cc1NC(=S)NC(=O)c1ccccc1,·,·,·,·,·,-11
O=C(O)CCC(=O)NNC(=O)c1cccc(Br)c1,0,0,7,-31,59*,2
O=C(/C=C/c1ccccc1)NNC(=O)C1CC1,-3,7,7,-30,46,0
Cc1ccc(NC(=O)/C(=C/C=C/c2ccccc2)NC(=O)c2ccccc2)cc1,-7,30*,3,-20,17,-6
O=C(Nc1cnc2ccccc2c1)c1cccc(-n2cnnn2)c1,-1,-2,-13,-34,13,1
CCOC(=O)c1[nH]c2ccc(OC)cc2c1NC(=S)N1CCN(c2cccc(Cl)c2)CC1,-10,-11,7,-7,10,2
CC(C)CC(=O)O/N=C1\C(=O)N(c2ccccc2)c2ccccc21,2,3,2,-47,1,-16
Cc1cccc(C(=O)Nc2ccccc2C(=O)OCc2c(C)noc2C)c1,5,2,-20,-53,90*,-3
COC(=O)c1ccc(NC(=O)CCN2C(=O)CSC2=O)cc1,-2,-2,·,·,·,-172
COC(=O)c1ccccc1N1C(=O)C2C(C1=O)[C@H]1C=C[C@@H]2C1 (some centres not stated),-4,0,-7,5,101*,-6
CCN(/C=N/S(=O)(=O)c1ccc(Cl)cc1)CC,-3,7,·,·,·,·
NNC(=O)Cn1c(SCc2ccccc2)nc2ccccc21,-3,-6,4,-31,3,2
O=C(NNC(=O)c1cccs1)c1ccco1,-9,1,·,·,·,5
O=C(CNC(=O)c1ccco1)N/N=C/c1c[nH]c2ccccc12,9.7*,-4,·,·,·,-53
CCSc1nc2ccccc2n1CCC(=O)O,-3,2,-2,-41,2,-9
CCn1c(COc2cccc3ccccc23)nnc1SCC(=O)OC1CCCCC1,0,34*,-7,11,28,-1
CCc1nnc(NS(=O)(=O)c2ccc(NC(=O)COc3ccc4ccccc4c3)cc2)s1,1,42*,·,·,·,-4
CC(CCc1ccccc1)NC(=O)c1cc2sccc2n1C (configuration not stated),4,42*,2,-40,28,-8
CN(C)/C=C(/C(=O)c1ccc(Cl)cc1Cl)S(=O)(=O)c1ccc(Cl)cc1,-8,0,69*,-49,16,-4
Cc1cc(NC(=O)CSc2nc(C3CCCCC3)nc3ccccc23)no1,0,3,3,-47,16,9
N#Cc1cn(OCc2ccccc2)c(=O)[nH]c1=O,0,3,7,-56,31*,·
NC(=O)c1cc2ccc(O)cc2oc1=Nc1ccccc1,-2,4,14,-36,30*,·
O=C(Oc1ccc(C(=S)N2CCC(O)CC2)cc1)c1ccc(Cl)cc1,1,-1,·,·,·,·
SMILES,Efa HMGR inh,Arbovirus anti,Yeast life ext,BB579 growth dn,Measles CPE,Rad51 HR inh
O=C1CSC(=S)N1Cc1cccnc1,-6,-7,-6,-53,6,-7
Cc1noc(C)c1COC(=O)[C@H](C)NS(=O)(=O)c1ccc(Cl)c(Cl)c1,-3,2,-7,-19,11,9
O=c1cc(-c2c(F)c(F)c(F)c(F)c2F)oc2c(F)c(F)c(F)c(F)c12,2,-28,106*,-32,-1,-3
N#Cc1cc(C(=O)c2cc(F)ccc2O)cn(-c2nccs2)c1=O,0,-16,41*,-28,6,i
CC(=O)Nc1cccc(CNCc2cccc(NC(C)=O)c2)c1,-8,9,·,·,·,-1
O=C(c1n[nH]c2ccccc12)N1CCN(c2ccc(F)cc2)CC1,-1,5,·,·,·,5
CC(C)Sc1nsc2nc(=O)c(/C=C3\C=Nc4ccccc43)c(N)n12,-2,34*,·,·,·,-2
Cc1nn(C(C)(C)C)c(OC(=O)c2ccc(Br)o2)c1Sc1ccccc1,-6,0,33*,-27,4,-23
C/C(CC(=O)NC1CCCCC1)=N\NC(=O)Cc1ccc(-c2ccccc2)cc1,-3,-6,·,·,·,-29
CCCC1=NN2C(=N)/C(=C\c3ccc(SCc4ccco4)o3)C(=O)N=C2S1,-2,32*,0,-37,6,-95
O=C(Nc1cccnc1)c1cc(F)cc(F)c1,-4,-4,-32,-32,18,12
NC(=O)NCc1ccc(Cl)cc1,1,5,59*,1,23,-7
Brc1ccc(-c2nnc3n2CCCCC3)cc1,0,11,-10,-27,10,-2
CCn1nnc(-c2ccc(N)cc2)n1,-10,14,·,·,·,-2
Cc1ccc(C)c(NS(=O)(=O)c2cc(C(=O)N3CCCC3)ccc2Cl)c1,-1,12,·,·,·,·
CCn1c(SCc2ccc(F)cc2)nnc1-c1nn(-c2ccccc2)ccc1=O,-1,-5,-7,-15,55*,3
COC(=O)c1ccc2[nH]c(C)c(CN3CCCC3)c(=O)c2c1,-1,11,-6,-21,48*,-5
O=C1c2ccc(Oc3ccc([N+](=O)[O-])cc3)cc2C(=O)N1c1ccncc1,-3,5,·,·,·,·
O=C(Cn1c(=O)n(-c2ccc(F)cc2)c(=O)c2sccc21)NC1CCCCC1,-2,-5,·,·,·,-2
Cc1ccc(S(=O)(=O)NCCOc2nc(N3CCOCC3)nc(N3CCOCC3)n2)cc1,1,8,-15,-11,63*,-9
CCOC(=O)c1[nH]c2ccc(OC)cc2c1NC(=S)N1CCN(c2ccccc2)CC1,-2,-6,2,-15,31*,-8
c1ccc(COc2ccc(OCCCn3cncn3)cc2)cc1,-3,1,-31,13,30*,-4
CC(c1ccco1)N(C(=O)c1ccccc1NS(=O)(=O)c1ccc(Cl)c([N+](=O)[O-])c1)c1ccccn1 (configuration not stated),-8,19,40*,-25,5,1

# Compound activity (PubChem BioAssay)
